# Lipid droplet: hepatic lipid droplet formation modulation | AML12 mouse hepatocytes, oleate lipid droplets, BODIPY imaging | inhibition, % at 6.5 µM | 0.4% of 240,000 active | AID 1656;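 active means lipid droplet intensity inhibited by at least 50%, with more than 500 cells counted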
#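 Technique: fluorescence imaging, 20x objective, two fields per well / Assay system: AML12 hepatocytes (mouse) / Measure: % inhibition of lipid droplet signal / Doses: 6.5 µM single-point dosing / Incubation: overnight exposure / Reagent: 100 µM oleic acid challenge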
# RGS4 pot: RGS4 potentiation or activation | HEK293 M3R/inducible RGS4, carbachol calcium flux Fluo4; stronger effect = lower value | B-score at 10 µM | 0.92% of 310,000 active;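 active means B-score of the integrated calcium signal more than 4 SD below the library mean, with starting fluorescence not abnormally high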;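 further: negative B-score means reduced calcium response which marks RGS4 activation or potentiation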
#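 Detection: kinetic calcium fluorescence imaging with Fluo4-AM dye, 2 µM / Material: HEK293 cells with stable M3R and inducible RGS4 / Schedule: recording 10 s baseline at 1 Hz, 100 s post-agonist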
# MrgX1 ag: agonists of human MrgX1 receptor; Q96LB2; MrgX1-HEK293 cells, Fluo-4 calcium fluorescence, agonist mode; stronger effect = higher value; B-score at 10 µM; 0.44% of 310,000 active;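 active means calcium response B-score plate-corrected fluorescence ratio at least 3 library SD, with starting fluorescence B-score inside 5 SD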
# Target sequence (Q96LB2 whole entry, looked up): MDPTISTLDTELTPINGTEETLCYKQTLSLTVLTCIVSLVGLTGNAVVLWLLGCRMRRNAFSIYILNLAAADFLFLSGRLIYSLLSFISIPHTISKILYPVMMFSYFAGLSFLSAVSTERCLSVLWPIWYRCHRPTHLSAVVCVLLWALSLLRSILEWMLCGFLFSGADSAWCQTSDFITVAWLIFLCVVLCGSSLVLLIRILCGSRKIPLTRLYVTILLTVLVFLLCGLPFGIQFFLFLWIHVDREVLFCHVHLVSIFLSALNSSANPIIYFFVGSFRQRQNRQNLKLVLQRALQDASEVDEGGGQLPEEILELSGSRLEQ
#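 Assay system: stable human MrgX1 HEK293 cell line. Quantity: 15,000 cells per well. Schedule: cells plated overnight, dye loaded 0.5 h 37 °C, 0.5 h room temperature. Detection: Fluo-4 NW calcium-flux fluorescence, kinetic read. Read-out basis: peak-minus-minimum fluorescence over baseline, converted to B scores. Control set: positive and negative control wells on each plate.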
# RGS4 block: inhibitors of human RGS4 | 0.45% of 310,000 active | B-score at 10 µM | P49798 | HEK293 M3R/RGS4 inducible, Fluo-4 calcium flux; stronger effect = higher value; triggered by carbachol at its EC20;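 active means B-score, a plate-corrected calcium signal, over three deviations above library mean, with baseline fluorescence within five deviations of library mean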;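 further: RGS4 expression induced by doxycycline in cells with stable M3 receptor; B-score is computed from the integrated fluorescence ratio over baseline after carbachol; higher B-score means a larger calcium signal and so more RGS4 inhibition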
# Target sequence (P49798 whole entry, looked up): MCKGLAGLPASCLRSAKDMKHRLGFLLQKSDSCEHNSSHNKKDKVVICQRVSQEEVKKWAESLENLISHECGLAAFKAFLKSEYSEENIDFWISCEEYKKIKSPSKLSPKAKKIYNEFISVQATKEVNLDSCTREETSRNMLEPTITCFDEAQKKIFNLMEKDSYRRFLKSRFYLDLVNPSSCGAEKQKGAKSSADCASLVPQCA
# MrgX1 allo act: human MrgX1 positive allosteric modulation, primary screen. Q96LB2. MrgX1-HEK293, Fluo-4 calcium flux, FDSS; stronger effect = higher value. B-score at 10 µM. 0.63% of 310,000 active. AID 588675;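 active means plate-corrected calcium response at least 3 library SD above typical, normal starting fluorescence, not activating the receptor alone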;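 further: compound read alongside a low EC10 to EC30 dose of BAM8-22 agonist; peak minus trough fluorescence over baseline measured at the second addition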
# MrgX1 antag: blocks BAM8-22 activation of human MrgX1 receptor. MRGX1-HEK293 calcium flux, Fluo-4, BAM8-22 antagonism; stronger effect = lower value. B-score at 10 µM. 1.3% of 310,000 active. AID 588676;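 active means calcium-response B-score plate-corrected more than 3 library SD below zero, starting fluorescence within 5 deviations, no agonist response on first addition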;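 further: peak minus trough fluorescence over baseline after final BAM8-22 challenge near maximal dose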
# MrgX1 PAM conf: human MrgX1 positive allosteric modulation, re-confirmation | shares compounds with MrgX1 allo act | MrgX1-HEK293, Fluo-4 calcium fluorescence, FDSS | activation (ratio percentage), % at 10 µM | 13% of 1,200 active;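 active means ratio at least 3 SD above the weak peptide control, stable starting fluorescence, no direct agonism earlier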;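 further: compound followed by low BAM8-22 agonist challenge near EC20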
# HEK293 Ca flux: counter-screen for MrgX1 antagonists: effect in parental HEK293 cells | fluorescence ratio F(max-min)/F0 at 10 µM | 2% of 4,000 active | shares compounds with MrgX1 antag | AID 624111 | Fluo-4 calcium fluorescence, FDSS;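 active means duplicate-averaged calcium fluorescence ratio at least three times the standard deviation of buffer wells, a nonspecific response in parental cells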
# HEK293 Ca counter: MrgX1 allosteric activator counter-screen hit in parental HEK293 cells. shares compounds with MrgX1 antag. parental HEK293 calcium flux, Fluo-4 fluorescence ratio; stronger effect = higher value. fluorescence ratio F(max-min)/F0 at 10 µM. 0.4% of 4,000 active. AID 624114;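 active means calcium fluorescence ratio, averaged over duplicates, at least 3 SD of the buffer-well ratio, meaning a nonspecific response in receptor-free cells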;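 further: untransfected parental HEK293 lacking MrgX1 used as counterscreen for MrgX1 allosteric activators; fluorescence change taken during the second addition on a kinetic imager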
# HEK293 Ca cntr2: activity in parental HEK293 cells lacking MrgX1 receptor; 8.7% of 4,000 active; shares compounds with MrgX1 antag; fluorescence ratio F(max-min)/F0 at 10 µM; AID 624115; Fluo-4 calcium fluorescence (FDSS); stronger effect = higher value;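 active means calcium fluorescence ratio at least three times the spread of buffer wells, meaning a non-specific response in parental cells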
# An asterisk follows results filed as active; i = inactive; · = not tested or not shown. The list is not random: actives were taken first. Their share in the collection is about 3.8%.
SMILES,Lipid droplet,RGS4 pot,MrgX1 ag,RGS4 block,MrgX1 allo act,MrgX1 antag,MrgX1 PAM conf,HEK293 Ca flux,HEK293 Ca counter,HEK293 Ca cntr2
O=S(=O)(Nc1ncnc2scc(-c3ccc(F)cc3)c12)c1cc(F)ccc1F,25.4,i,i,i,11.9*,i,i,i,i,i
O=C(Nc1nc2ccc(F)cc2s1)c1cccs1,22.8,i,i,i,9.29*,i,i,i,i,i
CCn1c(=S)[nH]c2cc(C(=O)OC)ccc2c1=O,10.2,i,i,i,8.08*,i,i,i,i,i
CC(C)NC(=O)C1CCN(C2CCN(C(=O)c3scc4c3CCCC4)CC2)CC1,-9.8,i,i,i,i,i,·,·,·,·
Cc1cc(OCC(=O)NNC(=S)NC(=O)c2ccc(Br)o2)ccc1Cl,4.1,i,i,i,i,i,·,·,·,·
N#C/C(=C(\O)c1cc(Cl)sc1Cl)c1nc2ccccc2[nH]1,-12.1,i,i,i,i,i,·,·,·,·
COC(=O)c1c(NC(=O)C(=O)N2CCOCC2)sc2c1CCCC2,0.7,i,i,i,i,i,·,·,·,·
Nc1c(C(=O)N2CCCCCC2)oc2ccccc12,-3.4,i,i,i,10*,i,i,i,i,i
Cc1nc2ccc(S(=O)(=O)NC(C(=O)NCc3ccco3)C(C)C)cc2s1 (stereo not drawn),3.5,i,i,i,i,i,·,·,·,·
CCn1c(SCC(=O)Nc2ccc(C)cc2)nnc1-c1ccc(O)cc1,-3.6,i,i,i,i,i,·,·,·,·
CCOC(=O)N1CCC(NS(=O)(=O)c2ccc(C)cc2)CC1,-11.5,i,i,i,8.23*,i,i,i,i,i
COc1ccc(C2CC(=O)C(CS(=O)(=O)c3ccccc3)C(=O)C2)cc1 (stereo not drawn),12.4,i,i,i,i,i,·,·,·,·
CC(C)n1c(CN(C)Cc2ccccc2)nc2c1c(=O)n(C)c(=O)n2C,-100.0,i,i,i,7.82*,i,13.0%*,i,i,i
COc1ccc(S(=O)(=O)c2c(O)c3ccc(C(=O)Nc4cccc(F)c4)cc3[nH]c2=O)cc1,31.5,i,i,i,17.5*,i,i,i,i,i
Cc1ccc(C(=O)Nc2ncnc3sc4c(c23)CCCCC4)cc1,12.7,i,i,i,6.72*,i,8.1%*,i,i,i
O=C(Nc1cc(S(=O)(=O)N2CCCCC2)ccc1Oc1ccccc1)C1=COCCO1,-1.1,i,i,i,i,i,·,·,·,·
CCc1ccc(NC(=S)N(CCN2CCOCC2)Cc2ccccc2F)cc1,-20.7,i,i,i,i,i,·,·,·,·
O=c1c2c(-c3ccccc3)csc2ncn1/N=C/c1ccc(O)c([N+](=O)[O-])c1,5.5,i,i,i,i,i,·,·,·,·
CC/C(=C\C(=O)c1cccnc1)Nc1ccc(C)c(C)c1,·,i,i,i,8.67*,i,i,i,i,i
CCCNC(=O)Cn1cnc2sc(C(=O)N3CCN(Cc4ccc5c(c4)OCO5)CC3)c(C)c2c1=O,-2.6,i,i,i,i,i,·,·,·,·
Cc1cccc(NC(=S)NC(=O)/C=C/c2ccco2)n1,11.1,i,i,i,25.1*,i,4.6%*,i,i,i

# High-throughput results deposited in PubChem BioAssay by several laboratories.
